{"source": "paper PMC8114561", "about": "(Small (Weinheim an der Bergstrasse, Germany), 2019)", "key": {"STS": {"test_system": "STS", "conditions": "ref NCT01514188; cited from earlier work"}, "[1]": {"conditions": "cited from earlier work"}, "[2]": {"assay": "Intravenous pharmacokinetics in healthy BALB/c mice"}, "MIA PaCa-2 tumors": {"test_system": "MIA PaCa-2 tumors", "assay": "Tumor regression, MIA PaCa-2 pancreatic xenograft", "assay_type": "in vivo, nude BALB/c mice", "conditions": "20 mg Dox equiv. kg^−1 BW"}, "[3]": {"test_system": "advanced soft tissue sarcomas", "conditions": "cited from earlier work"}, "C26 tumors": {"test_system": "C26 tumors", "assay": "Tumor regression, syngeneic C26 colon carcinoma", "assay_type": "in vivo, BALB/c mice", "conditions": "single i.v. dose"}, "[4]": {"test_system": "C26 murine colon carcinoma cells", "assay": "In vitro cytotoxicity", "assay_type": "cell-based"}, "MIA PaCa-2 cells": {"test_system": "MIA PaCa-2 cells", "assay": "In vitro cytotoxicity", "assay_type": "cell-based, human", "conditions": "72 h incubation, MTS, Dox equiv. concentration, n = 3 (Figure 2F)", "in_short": "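MIA PaCa-2 cells grown in DMEM with 10% FBS and 2.5% horse serum, seeded at 5000 cells/well and left overnight. Exposed for 72 h, in triplicate, to 3-fold serial dilutions in medium, with cell-free wells for background correction. MTS added for 3 h at 37 °C, then A490 read. Viability relative to buffer-treated cells; IC50 as Dox equiv. by logistic nonlinear regression.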"}, "[5]": {"conditions": "mouse, iv"}}, "note": "“And” between values parts separate entries of the source, which are not always exact repeats. Equal entries are not always repeated.", "data": [{"smiles": "COc1cccc2c1C(=O)c1c(O)c3c(c(O)c1C2=O)C[C@@](O)(/C(CO)=N/NC(=O)CCCCCN1C(=O)C=CC1=O)C[C@@H]3O[C@H]1C[C@H](N)[C@H](O)[C@H](C)O1", "note": "[AlDox, Aldoxorubicin]", "values": [{"measurement": "Cardiotoxicity in the AlDox arm", "setting": "STS", "result": "no evidence of cardiotoxicity"}, {"measurement": "Overall survival, AlDox versus free Dox arms", "setting": "STS", "result": "not considerably different"}, {"measurement": "PFS in the AlDox arm", "setting": "STS", "result": "superior PFS"}, {"measurement": "Concentration at which an acidic pH is required for solubility", "setting": "[1]; aqueous solutions", "result": "≥ 0.5", "unit": "mg Dox equiv. mL^−1"}, {"measurement": "Solubility at physiological pH", "setting": "[1]; requires an acidic pH for solubility in aqueous solutions", "result": "poor solubility"}, {"measurement": "Plasma concentration 15 min after i.v. injection, fold lower than ABD–Dox", "setting": "[2]; i.v. 5 mg Dox equiv. per kg BW, 15 min", "result": "approximately 2 fold"}, {"measurement": "Area under curve", "setting": "[2]; i.v. 5 mg Dox equiv. per kg BW, plasma, two-compartment model, mean ± SD", "result": "801.2 ± 23.7 × 10^−6 M h"}, {"measurement": "Tumor recurrence in tumor-eradicated mice by day 50", "setting": "MIA PaCa-2 tumors", "result": "tumors recurred in all of the tumor-eradicated mice"}, {"measurement": "Mice with complete tumor disappearance by day 15", "setting": "MIA PaCa-2 tumors; single i.v. dose", "result": 50, "unit": "%"}, {"measurement": "Cardiotoxicity", "setting": "[3]", "result": "minimal cardiotoxicity"}, {"measurement": "Progression-free survival compared to the standard of care regimen", "setting": "[3]", "result": "superior progression-free survival"}, {"measurement": "Mice that did not survive over the 100-day course of study", "setting": "C26 tumors; 20 mg Dox equiv. kg^−1 BW", "result": 89, "unit": "%"}, {"measurement": "Tumor response at 20 mg Dox equiv. kg^−1 BW", "setting": "C26 tumors; without recurrence of the primary tumor in any mice, 100 days", "result": "complete eradication of C26 tumors"}]}, {"smiles": "COc1cccc2c1C(=O)c1c(O)c3c(c(O)c1C2=O)C[C@@](O)(C(=O)CO)C[C@@H]3O[C@H]1C[C@H](N)[C@H](O)[C@H](C)O1", "note": "[free Dox, doxorubicin]", "values": [{"measurement": "IC50", "setting": "[4]; 72 h, in the absence of MSA and ABD, n = 3 (Figure 2H)", "result": 230, "unit": "nM"}, {"measurement": "IC50", "setting": "[4]; 72 h, in the presence of ABD (0.5 × 10^−3 M in medium), n = 3 (Figure 2H)", "result": 160, "unit": "nM"}, {"measurement": "IC50", "setting": "[4]; 72 h, in the presence of MSA (equimolar), n = 3 (Figure 2H)", "result": 220, "unit": "nM"}, {"measurement": "IC50", "setting": "[4]; 72 h incubation, MTS, Dox equiv. concentration, n = 3 (Figure 2F)", "result": "510 nM and 500 nM"}, {"measurement": "Change of cytotoxicity in the presence of either MSA or ABD", "setting": "[4]; C26 cells, 72 h", "result": "No difference was observed"}, {"measurement": "IC50", "setting": "MIA PaCa-2 cells", "result": 40, "unit": "nM"}, {"measurement": "Concentration in blood 15 min after i.v. injection, of the initial concentration", "setting": "[2]; i.v. 5 mg per kg BW, 15 min", "result": "less than 2%"}, {"measurement": "In vivo elimination half-life", "setting": "[5]", "result": "on the order of minutes"}]}]}
